Data from ChEMBL document CHEMBL4354819, “Discovery of Novel Small Molecule Dual Inhibitors Targeting Toll-Like Receptors 7 and 8” (J Med Chem, 2019).
Activity calls are given as the source filed them. The calls are words filed in the database; no cut-off is given here.

Columns and labels:
[1] = biological target: Toll-like receptor 7 (Homo sapiens) (UniProt Q9NYK1); test: Inhibition of human TLR7 expressed in HEK293 cells assessed as reduction in R848-induced NFkappaB production incubated for 16 hrs by quanti-blue SEAP assay; settings: concentration not given here
[2] = biological target: Toll-like receptor 8 (Homo sapiens) (UniProt Q9NR97); test: Inhibition of human TLR8 expressed in HEK293 cells assessed as reduction in resiquimod-induced NFkappaB production at 1.5 to 5 uM incubated for 16 hrs by quanti-blue SEAP assay
[3] = biological target: T1, Toll-like receptor 8 (Homo sapiens) (UniProt Q9NR97); test: Inhibition of human TLR8 expressed in HEK293 cells assessed as reduction in R848-induced NFkappaB production at 50 uM incubated for 16 hrs by quanti-blue SEAP assay relative to control; type: cell-based
T1 sequence (whole entry): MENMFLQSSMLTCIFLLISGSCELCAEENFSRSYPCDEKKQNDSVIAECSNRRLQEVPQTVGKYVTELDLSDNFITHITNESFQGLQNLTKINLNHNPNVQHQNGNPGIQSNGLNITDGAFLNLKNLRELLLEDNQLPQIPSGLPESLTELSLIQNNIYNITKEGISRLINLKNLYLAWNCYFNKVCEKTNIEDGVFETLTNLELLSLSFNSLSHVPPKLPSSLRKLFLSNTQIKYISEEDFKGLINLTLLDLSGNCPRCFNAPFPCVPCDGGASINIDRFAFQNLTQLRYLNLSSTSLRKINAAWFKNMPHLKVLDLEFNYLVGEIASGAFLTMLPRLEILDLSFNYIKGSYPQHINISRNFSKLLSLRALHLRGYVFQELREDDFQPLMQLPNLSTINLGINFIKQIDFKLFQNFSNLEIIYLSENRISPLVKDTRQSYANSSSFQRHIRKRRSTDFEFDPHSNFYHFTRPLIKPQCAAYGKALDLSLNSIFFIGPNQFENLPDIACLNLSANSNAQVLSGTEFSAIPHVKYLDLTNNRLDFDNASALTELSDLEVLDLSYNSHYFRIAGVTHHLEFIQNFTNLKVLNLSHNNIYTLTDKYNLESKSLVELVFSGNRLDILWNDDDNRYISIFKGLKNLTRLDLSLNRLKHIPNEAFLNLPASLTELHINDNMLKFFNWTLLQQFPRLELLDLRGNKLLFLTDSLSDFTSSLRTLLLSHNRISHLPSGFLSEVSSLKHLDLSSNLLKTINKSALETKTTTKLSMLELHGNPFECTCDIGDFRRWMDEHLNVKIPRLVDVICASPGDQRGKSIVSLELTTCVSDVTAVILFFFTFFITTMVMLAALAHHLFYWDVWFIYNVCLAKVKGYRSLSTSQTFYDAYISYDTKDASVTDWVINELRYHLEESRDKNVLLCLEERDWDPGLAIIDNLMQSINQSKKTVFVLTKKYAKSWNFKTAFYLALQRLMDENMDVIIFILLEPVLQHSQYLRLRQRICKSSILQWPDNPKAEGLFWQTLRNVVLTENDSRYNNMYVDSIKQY
Outline: (§1)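 HEK 293-Blue cells stably expressing hTLR7 or hTLR8 with an inducible SEAP reporter were incubated 16 h with compound under 1 µg/mL R848 stimulation. SEAP was read at 620 nm. Data were normalized to the R848 control, and IC50 was taken from concentration-response curves. […] Mean ± s.d., n = 3 independent experiments.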

[4] = biological target: T2, Toll-like receptor 7 (Homo sapiens) (UniProt Q9NYK1); test: Inhibition of human TLR7 expressed in HEK293 cells assessed as reduction in R848-induced NFkappaB production at 50 uM incubated for 16 hrs by quanti-blue SEAP assay relative to control; type: cell-based
T2 sequence (whole entry): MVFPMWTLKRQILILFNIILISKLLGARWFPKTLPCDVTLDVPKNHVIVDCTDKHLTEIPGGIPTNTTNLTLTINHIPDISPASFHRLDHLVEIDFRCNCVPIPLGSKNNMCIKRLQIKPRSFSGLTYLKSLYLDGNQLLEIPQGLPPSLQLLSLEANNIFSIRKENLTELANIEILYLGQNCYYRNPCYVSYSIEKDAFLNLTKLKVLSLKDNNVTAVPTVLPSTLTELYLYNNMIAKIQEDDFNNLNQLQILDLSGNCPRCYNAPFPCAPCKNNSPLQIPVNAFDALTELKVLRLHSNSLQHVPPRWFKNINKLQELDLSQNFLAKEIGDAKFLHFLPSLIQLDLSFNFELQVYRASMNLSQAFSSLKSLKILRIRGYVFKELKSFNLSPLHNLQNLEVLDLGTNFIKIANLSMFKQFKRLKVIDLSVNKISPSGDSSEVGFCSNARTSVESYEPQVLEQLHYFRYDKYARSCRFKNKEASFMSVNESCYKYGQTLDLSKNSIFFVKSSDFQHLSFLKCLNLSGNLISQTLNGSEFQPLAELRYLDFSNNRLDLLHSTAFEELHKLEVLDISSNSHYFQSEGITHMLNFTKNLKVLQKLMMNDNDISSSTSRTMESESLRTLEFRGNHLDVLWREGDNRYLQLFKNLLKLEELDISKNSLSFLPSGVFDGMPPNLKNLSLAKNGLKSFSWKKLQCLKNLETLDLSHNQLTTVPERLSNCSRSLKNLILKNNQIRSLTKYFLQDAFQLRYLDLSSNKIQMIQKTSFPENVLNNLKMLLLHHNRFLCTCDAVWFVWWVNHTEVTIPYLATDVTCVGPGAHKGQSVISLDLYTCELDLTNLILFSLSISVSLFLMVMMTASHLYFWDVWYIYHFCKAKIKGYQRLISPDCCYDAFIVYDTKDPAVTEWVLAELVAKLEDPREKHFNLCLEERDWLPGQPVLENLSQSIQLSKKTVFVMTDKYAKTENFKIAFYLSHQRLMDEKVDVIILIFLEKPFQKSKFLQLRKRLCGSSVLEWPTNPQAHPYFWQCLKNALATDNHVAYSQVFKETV
Outline: as §1

[5] = biological target: T3, Toll-like receptor 7 (Homo sapiens, UniProt Q9NYK1); test: (§2) Inhibition of human TLR7 expressed in HEK293 cells assessed as reduction in R848-induced NFkappaB production incubated for 16 hrs by quanti-blue SEAP assay; type: cell-based
T3 sequence (Q9NYK1 whole entry): T2 sequence (whole entry)
Outline: as §1

[6] = biological target: T2, Toll-like receptor 7 (Homo sapiens); test: Inhibition of human TLR7 expressed in HEK293 cells assessed as reduction in resiquimod-induced NFkappaB production at 1.5 to 5 uM incubated for 16 hrs by quanti-blue SEAP assay; type: cell-based
Outline: (§3)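 Selectivity panel in stably transfected HEK 293-Blue cells, each overexpressing one human TLR with an inducible SEAP reporter. Agonists: Pam3CSK4 (TLR1/2), Pam2CSK4 (TLR2/6), poly(I:C) (TLR3), LPS (TLR4), R848 (TLR7/8), ODN 2006 (TLR9). Cells were exposed to compound for 16 h. Activity = (raw − untreated)/(ligand + solvent − untreated), with ligand + solvent set as 100%.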

[7] = biological target: T1, Toll-like receptor 8 (Homo sapiens); test: Inhibition of human TLR8 expressed in HEK293 cells assessed as reduction in R848-induced NFkappaB production at 1.5 to 5 uM incubated for 16 hrs by quanti-blue SEAP assay; type: cell-based
Outline: as §3

[8] = test system: HEK293; test: Inhibition of human TLR1/2 expressed in HEK293 cells assessed as reduction in Pam3CSK4-induced NFkappaB production at 1.5 to 5 uM incubated for 16 hrs by quanti-blue SEAP assay; type: cell-based
Outline: as §3

[9] = biological target: T4, Toll-like receptor 8 (Homo sapiens, UniProt Q9NR97); test: (§4) Inhibition of human TLR8 expressed in HEK293 cells assessed as reduction in R848-induced NFkappaB production incubated for 16 hrs by quanti-blue SEAP assay; type: cell-based
T4 sequence (Q9NR97 whole entry): T1 sequence (whole entry)
Outline: as §1

[10] = biological target: T1, Toll-like receptor 8 (Homo sapiens); test: as §4; type: cell-based
Outline: as §1

[11] = test system: HEK293; test: Cytotoxicity against human HEK293 cells transfected with human TLR8 assessed as reduction in cell viability up to 5 uM incubated for 16 hrs by WST-1 assay; type: cell-based; settings: hek293, 16 h
[12] = biological target: Toll-like receptor 4 (Homo sapiens) (UniProt O00206); test: Inhibition of human TLR4 expressed in HEK293 cells assessed as reduction in LPS-induced NFkappaB production at 1.5 to 5 uM incubated for 16 hrs by quanti-blue SEAP assay; type: cell-based
Sequence of Toll-like receptor 4 (Homo sapiens) (O00206 whole entry): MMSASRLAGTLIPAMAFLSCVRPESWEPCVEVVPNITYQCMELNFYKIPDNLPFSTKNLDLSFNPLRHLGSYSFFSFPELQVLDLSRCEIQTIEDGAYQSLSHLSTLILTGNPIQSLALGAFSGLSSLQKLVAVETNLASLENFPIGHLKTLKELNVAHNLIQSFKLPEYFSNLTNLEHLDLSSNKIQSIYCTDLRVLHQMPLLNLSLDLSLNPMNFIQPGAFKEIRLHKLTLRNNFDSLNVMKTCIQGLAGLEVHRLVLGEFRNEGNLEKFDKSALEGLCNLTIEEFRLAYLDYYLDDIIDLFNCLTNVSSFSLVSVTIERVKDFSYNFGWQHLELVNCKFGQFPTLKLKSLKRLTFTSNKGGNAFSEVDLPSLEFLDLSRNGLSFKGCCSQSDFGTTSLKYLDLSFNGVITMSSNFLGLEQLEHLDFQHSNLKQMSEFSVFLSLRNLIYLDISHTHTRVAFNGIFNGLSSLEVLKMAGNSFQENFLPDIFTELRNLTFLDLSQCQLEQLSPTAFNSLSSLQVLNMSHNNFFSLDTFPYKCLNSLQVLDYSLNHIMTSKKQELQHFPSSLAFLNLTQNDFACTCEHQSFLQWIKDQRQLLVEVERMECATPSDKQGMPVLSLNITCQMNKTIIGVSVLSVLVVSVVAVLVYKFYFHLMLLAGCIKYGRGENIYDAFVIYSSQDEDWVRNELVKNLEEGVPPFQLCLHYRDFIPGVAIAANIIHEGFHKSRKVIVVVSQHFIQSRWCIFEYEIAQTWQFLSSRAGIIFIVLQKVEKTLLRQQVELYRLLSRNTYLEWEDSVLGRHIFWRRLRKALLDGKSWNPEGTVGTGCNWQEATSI
Outline: as §3

[13] = biological target: T2, Toll-like receptor 7 (Homo sapiens); test: as §2; type: cell-based
Outline: as §1

[14] = biological target: TLR2/TLR6 (Homo sapiens) (UniProt O60603+Q9Y2C9); test: Inhibition of human TLR2/6 expressed in HEK293 cells assessed as reduction in Pam2CSK4-induced NFkappaB production at 1.5 to 5 uM incubated for 16 hrs by quanti-blue SEAP assay; type: cell-based
Outline: as §3

[15] = biological target: Toll-like receptor 3 (Homo sapiens) (UniProt O15455); test: Inhibition of human TLR3 expressed in HEK293 cells assessed as reduction in poly(I:C)-induced NFkappaB production at 1.5 to 5 uM incubated for 16 hrs by quanti-blue SEAP assay; type: cell-based
Sequence of Toll-like receptor 3 (Homo sapiens) (O15455 whole entry): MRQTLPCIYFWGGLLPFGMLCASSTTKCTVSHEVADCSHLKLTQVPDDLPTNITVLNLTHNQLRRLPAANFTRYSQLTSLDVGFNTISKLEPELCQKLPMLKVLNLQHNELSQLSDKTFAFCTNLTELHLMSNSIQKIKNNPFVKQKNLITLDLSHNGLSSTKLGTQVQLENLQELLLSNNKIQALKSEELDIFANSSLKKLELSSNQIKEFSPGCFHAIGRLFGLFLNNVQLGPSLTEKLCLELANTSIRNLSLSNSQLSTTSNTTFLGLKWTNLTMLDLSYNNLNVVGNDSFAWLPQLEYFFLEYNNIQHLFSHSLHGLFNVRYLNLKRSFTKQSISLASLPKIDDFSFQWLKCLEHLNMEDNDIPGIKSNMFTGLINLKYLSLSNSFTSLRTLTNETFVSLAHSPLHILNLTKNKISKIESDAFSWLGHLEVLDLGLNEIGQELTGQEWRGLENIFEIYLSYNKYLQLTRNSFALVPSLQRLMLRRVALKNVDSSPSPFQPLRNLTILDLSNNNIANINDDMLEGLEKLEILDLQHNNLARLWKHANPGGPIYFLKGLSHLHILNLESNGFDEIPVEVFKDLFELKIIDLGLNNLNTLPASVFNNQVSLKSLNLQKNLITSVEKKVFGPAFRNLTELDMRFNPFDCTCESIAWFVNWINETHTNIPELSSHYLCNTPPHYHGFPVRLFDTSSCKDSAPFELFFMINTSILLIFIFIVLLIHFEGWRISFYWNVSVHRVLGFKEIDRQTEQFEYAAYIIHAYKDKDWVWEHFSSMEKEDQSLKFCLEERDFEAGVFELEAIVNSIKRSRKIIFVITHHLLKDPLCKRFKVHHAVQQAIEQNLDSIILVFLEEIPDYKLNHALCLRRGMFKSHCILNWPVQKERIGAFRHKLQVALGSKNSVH
Outline: as §3

[16] = biological target: T1, Toll-like receptor 8 (Homo sapiens); test: Inhibition of human TLR8 expressed in HEK293 cells assessed as reduction in R848-induced NFkappaB production at 1.5 to 5 uM incubated for 16 hrs by quanti-blue SEAP assay

With `O=C(Nc1c(F)cccc1Cl)c1ccc(Oc2cc(C(F)(F)F)cc(C(F)(F)F)c2)cc1` as the molecule, how does the inhibition [1] read?
Its inhibition is 0%.

What about the IC50 [2] of the same molecule?
Its IC50 is 7100 nM.

What does the source list for `O=C(Nc1ccc(Oc2cc(C(F)(F)F)cc(C(F)(F)F)c2)cc1)c1c(F)cccc1C(F)(F)F`?
inhibition [3]: 20 to 30%; inhibition [4]: 20 to 30%

Which inhibition [3] does the source give for `O=C(Nc1ccc(Oc2cc(C(F)(F)F)cc(C(F)(F)F)c2)cc1)c1ccc2nc[nH]c2c1` here?
Its inhibition is 20 to 30%.

What about the IC50 [5] of the same molecule?
Its IC50 is > 50000 nM.

`O=C(Nc1ccc(Oc2cc(C(F)(F)F)cc(C(F)(F)F)c2)cc1)c1cc(I)ccc1F` was tested. Which inhibition [6] did it give?
The inhibition was 0%.

What about the inhibition [3] of the same molecule?
Its inhibition is 20 to 30%.

`CN(C(=O)c1c(F)cccc1Cl)c1ccc(Oc2cc(C(F)(F)F)cc(C(F)(F)F)c2)cc1` was tested. Which inhibition [1] did it give?
Its inhibition is 0%.

And the IC50 [2]?
The IC50 was 2900 nM.

With `O=C(Nc1cc(C(F)(F)F)cc(C(F)(F)F)c1)c1c(F)cccc1Cl` as the molecule, how does the inhibition [1] read?
Its inhibition is 0%.

And the IC50 [2]?
The IC50 was 1400 nM.

`Nc1cccc(F)c1C(=O)Nc1ccc(Oc2cc(C(F)(F)F)cc(C(F)(F)F)c2)cc1` was tested. Which inhibition [3] did it give?
The inhibition was 20 to 30%.

And the inhibition [4]?
Its inhibition is 20 to 30%.

What does the source list for `O=C(Nc1ccc(Oc2cc(C(F)(F)F)cc(C(F)(F)F)c2)cc1)c1c(O)cccc1F`?
inhibition [3]: 20 to 30%; inhibition [4]: 20 to 30%

What does the source list for `N#Cc1c(Cl)cccc1Oc1ccc(-c2nnco2)cc1`?
inhibition [6]: inactive; inhibition [7]: Active; inhibition [8]: inactive; IC50 [9]: 1400 nM; inhibition [10]: Dose-dependent effect; Activity [11]: Non-Toxic; inhibition [12]: inactive; inhibition [13]: Dose-dependent effect; inhibition [14]: inactive; inhibition [15]: inactive; inhibition [16]: Active

`O=C(Nc1ccc(Oc2cc(C(F)(F)F)cc(C(F)(F)F)c2)cc1)c1cc(Cl)ccc1F` was tested. Which IC50 [9] did it give?
The IC50 was 1110 nM.

What about the inhibition [4] of the same molecule?
Its inhibition is 20 to 30%.

Which inhibition [3] does the source give for `O=C(Nc1ccc(Oc2cc(C(F)(F)F)cc(C(F)(F)F)c2)cc1)c1ccc2[nH]ccc2c1` here?
Its inhibition is 20 to 30%.

And the IC50 [5]?
Its IC50 is > 50000 nM.
